Assay results from ChEMBL document CHEMBL4715718, “Methyl Protodioscin, a Steroidal Saponin, Inhibits Neointima Formation in Vitro and in Vivo” (J Nat Prod, 2016).
The source made the active and inactive calls. No cut-off for these calls is given here.

Key:
[1] = test system: A7R5; experiment: Induction of apoptosis in rat A7r5 cells assessed as effect on Bax protein expression at 3 to 9 uM after 24 hrs by Western blot analysis; format: functional, cell-based; conditions: dose 3-9 µM
In short: (§1)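 Bax and Bcl-2 in A7r5 cells are immunoblotted after treatment (3, 6 and 9 μM, 24 h) in culture medium. Lysis in SDS/DTT/Tris buffer pH 6.8 at 95 °C, then SDS-PAGE and PVDF. Bands are given relative to the 10% FBS control, and the Bax/Bcl-2 ratio is computed. Triplicate; one-way ANOVA.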

[2] = (§2) Inhibition of neointima formation of injured vessel in rat model of balloon injury induced neointimal hyperplasia assessed as area of lumen at 6 uM administered as extravascular treatment and measured after 2 weeks by hematoxylin and eosin Y staining based histopathological analysis (reference value: 6809.1 +/-820.8 um2); format: functional
In short: (§3)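 Male rats (3–4 months, 300–350 g) were randomized into four groups: sham, balloon injury + PBS, and balloon injury + 3 μM or 6 μM compound. PBS or compound was given extravascularly in ice-cold 30% (w/v) pluronic F-127 gel. Arterial sections 5–10 μm thick (6 per block) were stained with hematoxylin and eosin Y. Intima, media and lumen areas and the intima/media ratio were measured by image analysis.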

[3] = test system: A7R5; experiment: Induction of apoptosis in rat A7r5 cells assessed as change in sub-G1 phase at 3 to 9 uM after 24 hrs by PI/RNase A staining based flow cytometric analysis; format: functional, cell-based; conditions: dose 3-9 µM
In short: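 A7r5 cells were plated at 1.0 × 10^5 per 10 cm dish and exposed to graded concentrations in DMEM with 10% FBS. They were trypsinized, fixed in ice-cold 70% ethanol overnight at −20 °C, then stained with PI/Triton X-100/RNase A at 37 °C for at least 30 min in the dark. Sub-G1, G0/G1, S and G2/M fractions were read by FACScan. Control: 10% FBS; n = 3.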

[4] = as §2, with “at 3” for “at 6”; format: functional; in short: as §3
[5] = (§4) Inhibition of neointima formation of injured vessel in rat model of balloon injury induced neointimal hyperplasia assessed as ratio of area of intima-to-media at 3 uM administered as extravascular treatment and measured after 2 weeks by hematoxylin and eosin Y staining based histopathological analysis (reference value: 1.98 +/-0.36); format: functional; in short: as §3
[6] = test system: A7R5; experiment: Down regulation of ERK1 expression in rat A7r5 cells at 3 to 9 uM after 24 hrs by Western blot analysis; format: functional, cell-based; conditions: dose 3-9 µM
In short: (§5)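 A7r5 rat aortic smooth muscle cells (DMEM, 10% FBS, 37 °C, 5% CO2) treated with 3, 6 or 9 μM in culture medium for 24 h. Lysed in 2% SDS/50 mM DTT/62.5 mM Tris-HCl pH 6.8 at 95 °C for 5 min. SDS-PAGE, PVDF transfer, 5% milk block, HRP secondary. Band expressed as % of control; mean ± SD, n = 3, one-way ANOVA.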

[7] = test system: A7R5; experiment: Inhibition of cell migration in rat A7r5 cells at 6 to 9 uM after 16 hrs by crystal violet staining based transwell assay; format: functional; conditions: dose 6-9 µM
In short: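 Transwell, 8 μm pore: 1.2 × 10^4 A7r5 cells in the upper chamber attach for 2 h. The upper chamber then receives serum-free medium with compound, and the lower chamber 10% FBS medium with compound, for 16 h at 37 °C. Cells are fixed in formaldehyde, stained with crystal violet and counted in five random fields. Migration is given as % of control cell number.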

[8] = molecular target: T1, Disintegrin and metalloproteinase domain-containing protein 15 (Rattus norvegicus) (UniProt Q9QYV0); experiment: Inhibition of ADAM15-mediated ERK phosphorylation in rat A7r5 cells at 3 to 9 uM after 24 hrs by western blot analysis; format: cell-based; conditions: dose 3-9 µM; in short: as §5
T1 sequence (whole entry): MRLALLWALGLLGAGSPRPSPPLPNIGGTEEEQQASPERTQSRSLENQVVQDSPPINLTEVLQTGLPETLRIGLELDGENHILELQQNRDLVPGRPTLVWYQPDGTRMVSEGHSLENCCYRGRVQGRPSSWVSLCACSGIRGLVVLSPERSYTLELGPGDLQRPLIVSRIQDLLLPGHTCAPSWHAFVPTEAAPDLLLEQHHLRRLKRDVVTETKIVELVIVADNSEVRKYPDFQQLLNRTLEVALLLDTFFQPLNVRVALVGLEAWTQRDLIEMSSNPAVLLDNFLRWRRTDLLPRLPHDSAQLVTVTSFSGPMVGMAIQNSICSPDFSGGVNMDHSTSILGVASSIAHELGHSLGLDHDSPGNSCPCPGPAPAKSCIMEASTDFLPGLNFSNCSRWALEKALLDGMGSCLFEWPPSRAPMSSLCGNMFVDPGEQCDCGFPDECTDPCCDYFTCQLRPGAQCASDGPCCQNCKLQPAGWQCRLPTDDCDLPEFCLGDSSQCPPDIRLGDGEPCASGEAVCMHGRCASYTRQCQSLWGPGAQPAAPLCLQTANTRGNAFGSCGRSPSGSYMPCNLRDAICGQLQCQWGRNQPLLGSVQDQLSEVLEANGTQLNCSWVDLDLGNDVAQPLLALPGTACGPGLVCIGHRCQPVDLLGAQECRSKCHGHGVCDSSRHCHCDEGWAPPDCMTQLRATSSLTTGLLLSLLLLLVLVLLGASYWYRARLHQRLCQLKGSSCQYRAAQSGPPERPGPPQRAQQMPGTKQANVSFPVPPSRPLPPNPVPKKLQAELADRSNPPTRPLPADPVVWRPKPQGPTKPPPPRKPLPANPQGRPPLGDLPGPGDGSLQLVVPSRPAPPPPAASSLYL

[9] = as §2, with “media” for “lumen”, “1462.7 +/-393.9” for “6809.1 +/-820.8”; format: functional; in short: as §3
[10] = as §2, with “media” for “lumen”, “3” for “6”, “1462.7 +/-393.9” for “6809.1 +/-820.8”; format: functional; in short: as §3
[11] = as §4, with “at 6” for “at 3”; format: functional; in short: as §3
[12] = molecular target: T1, Disintegrin and metalloproteinase domain-containing protein 15 (Rattus norvegicus); experiment: Inhibition of ADAM15-mediated MMP-9 activity in rat A7r5 cells at 6 uM after 24 hrs by gelatin zymography; format: cell-based
In short: (§6)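 Conditioned medium came from A7r5 cells (1.0 × 10^5 per 10 cm dish) held 24 h with the compound in DMEM/10% FBS. It ran under nonreducing conditions on 10% SDS-PAGE with 0.1% gelatin. Gels were washed in 2.5% Triton X-100 for 1 h, developed at 37 °C in pH 8.0 Tris/10 mM CaCl2 buffer, then Coomassie stained and destained. Clear bands were quantified as % of control; n = 3.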

[13] = molecular target: T1, Disintegrin and metalloproteinase domain-containing protein 15 (Rattus norvegicus); experiment: Inhibition of ADAM15-mediated AKT phosphorylation in rat A7r5 cells at 3 to 9 uM after 24 hrs by western blot analysis; format: cell-based; conditions: dose 3-9 µM; in short: as §5
[14] = test system: A7R5; experiment: Down regulation of ERK2 expression in rat A7r5 cells at 3 to 9 uM after 24 hrs by Western blot analysis; format: functional, cell-based; conditions: dose 3-9 µM; in short: as §5
[15] = test system: A7R5; experiment: Induction of cell cycle arrest in rat A7r5 cells assessed as accumulation of cells at G0/G1 phase at 3 to 9 uM after 18 hrs by PI/RNase A staining based flow cytometric analysis; format: functional; conditions: dose 3-9 µM
[16] = test system: A7R5; experiment: Down regulation of ADAM15 protein translational level in rat A7r5 cells at 9 uM after 24 hrs by Western blot analysis; format: functional, cell-based; in short: as §5
[17] = as §2, with “intima” for “lumen”, “3346.4 +/-556.7” for “6809.1 +/-820.8”; format: functional; in short: as §3
[18] = test system: A7R5; experiment: Down regulation of PI3K expression in rat A7r5 cells at 3 to 9 uM after 24 hrs by Western blot analysis; format: functional, cell-based; conditions: dose 3-9 µM; in short: as §5
[19] = Antiproliferative activity against rat A7r5 cells assessed as reduction in cell viability after 24 hrs by MTT assay; conditions: A7R5, 24 h
[20] = molecular target: T1, Disintegrin and metalloproteinase domain-containing protein 15 (Rattus norvegicus); experiment: Inhibition of ADAM15-mediated MMP-9 activity in rat A7r5 cells at 9 uM after 24 hrs by gelatin zymography; format: cell-based; in short: as §6
[21] = test system: A7R5; experiment: Down regulation of MMP-9 expression in rat A7r5 cells at 3 to 9 uM after 24 hrs by Western blot analysis; format: functional, cell-based; conditions: dose 3-9 µM; in short: as §5
[22] = molecular target: T1, Disintegrin and metalloproteinase domain-containing protein 15 (Rattus norvegicus); experiment: Inhibition of ADAM15-mediated PI3K phosphorylation in rat A7r5 cells at 3 to 9 uM after 24 hrs by western blot analysis; format: cell-based; conditions: dose 3-9 µM; in short: as §5
[23] = test system: A7R5; experiment: Induction of apoptosis in rat A7r5 cells assessed as effect on Bcl2 protein expression at 3 to 9 uM after 24 hrs by Western blot analysis; format: functional, cell-based; conditions: dose 3-9 µM; in short: as §1
[24] = test system: Rattus norvegicus; experiment: Reduction in ADAM15 protein expression in VSMCs and injured arteries in rat model of balloon injury induced neointimal hyperplasia at 3 to 6 uM administered as extravascular treatment and measured after 2 weeks by Western blot analysis; format: functional; conditions: dose 3-6 µM
[25] = test system: A7R5; experiment: Down regulation of FAK expression in rat A7r5 cells at 3 to 9 uM after 24 hrs by Western blot analysis; format: functional, cell-based; conditions: dose 3-9 µM; in short: as §5
[26] = test system: A7R5; experiment: Inhibition of cell migration in rat A7r5 cells at 9 uM after 18 hrs by scratch wound healing assay; format: functional, cell-based
[27] = test system: A7R5; experiment: Down regulation of MMP-2 expression in rat A7r5 cells at 3 to 9 uM after 24 hrs by Western blot analysis; format: functional, cell-based; conditions: dose 3-9 µM; in short: as §5
[28] = test system: A7R5; experiment: Down regulation of AKT expression in rat A7r5 cells at 3 to 9 uM after 24 hrs by Western blot analysis; format: functional, cell-based; conditions: dose 3-9 µM; in short: as §5
[29] = molecular target: T1, Disintegrin and metalloproteinase domain-containing protein 15 (Rattus norvegicus); experiment: Inhibition of ADAM15-mediated FAK phosphorylation in rat A7r5 cells at 3 to 9 uM after 24 hrs by western blot analysis; format: cell-based; conditions: dose 3-9 µM; in short: as §5
[30] = as §2, with “intima” for “lumen”, “3” for “6”, “3346.4 +/-556.7” for “6809.1 +/-820.8”; format: functional; in short: as §3
[31] = test system: A7R5; experiment: Induction of apoptosis in rat A7r5 cells assessed as effect on Bax/Bcl2 expression ratio at 3 to 9 uM measured after 24 hrs by Western blot analysis; format: functional, cell-based; conditions: dose 3-9 µM; in short: as §1
[32] = test system: Rattus norvegicus; experiment: Inhibition of neointima formation index of injured vessel in rat model of balloon injury induced neointimal hyperplasia at 3 to 6 uM administered as extravascular treatment and measured after 2 weeks by hematoxylin and eosin Y staining based histopathological analysis; format: functional; conditions: dose 3-6 µM; in short: as §3

SMILES: CO[C@]1(CC[C@@H](C)CO[C@@H]2O[C@H](CO)[C@@H](O)[C@H](O)[C@H]2O)O[C@H]2C[C@H]3[C@@H]4CC=C5C[C@@H](O[C@@H]6O[C@H](CO)[C@@H](O[C@@H]7O[C@@H](C)[C@H](O)[C@@H](O)[C@H]7O)[C@H](O)[C@H]6O[C@@H]6O[C@@H](C)[C@H](O)[C@@H](O)[C@H]6O)CC[C@]5(C)[C@H]4CC[C@]3(C)[C@H]2[C@@H]1C [METHYLPROTODIOSCIN]
- Activity [1]: inactive
- Activity [2]: 3076.6 um2
- Activity [3]: inactive
- Activity [4]: 4730.4 um2
- Ratio [5]: 0.92
- inhibition [6]: Active
- inhibition [7]: Active
- inhibition [8]: Active
- Activity [9]: 1164.2 um2
- Activity [10]: 1902 um2
- Ratio [11]: 0.34
- inhibition [12]: Active
- inhibition [13]: Active
- inhibition [14]: Active
- Activity [15]: Active
- inhibition [16]: Active
- Activity [17]: 912.4 um2
- inhibition [18]: Active
- IC50 [19]: 9 µM
- inhibition [20]: Active
- inhibition [21]: Active
- inhibition [22]: Active
- Activity [23]: inactive
- inhibition [24]: Active
- inhibition [25]: Active
- inhibition [26]: Active
- inhibition [27]: Active
- inhibition [28]: Active
- inhibition [29]: Active
- Activity [30]: 1828.4 um2
- Activity [31]: inactive
- inhibition [32]: Active
